This is one part of a sample in which hits are shown more often than they occur.
bCat KO growth = beta-catenin-lacking colon tumor cell growth suppression. HCT116 beta-catenin knockout viability, CellTiter-Glo, 60 h; active compounds read low. viability, % at 10 µM. 140,000 tested, 1.5% active;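 active = viability at or under a set limit, the compound median less 4 SD, cut at about 6% in these data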
Lung fibro prol = blocks proliferation of human lung fibroblasts | LL 47 human lung fibroblast viability, ATP luminescence; active compounds read low | viability, % at 10 µM | 85,000 tested, 1.1% active | AID 719;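 active = viability at or below 50% in the single dose screen; inactive = viability above 50%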;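 note: compound exposure lasted 72 h before the ATP readout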
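Material: human LL 47 lung fibroblast cells; quantity: 1,150 cells/well; medium: IMEM plus 15% FBS; doses: 0.1% DMSO in all compound wells; timing: overnight attachment after seeding, then 72 h compound exposure at 37 °C; detection: CellTiter-Glo luminescence; measure: % viability of median cell-only signal; controls: cell-only wells, no compound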
H69AR inhibit = blocks growth of human H69AR lung tumor cells; H69AR lung tumor viability, ATP luminescence, 72 h; active compounds read low; AID 598; 85,000 tested, 6% active; viability, % at 10 µM;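 active = viability at or below 40%; inactive = viability above 40%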;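 note: multidrug resistant small cell line overexpressing MRP-1 efflux transporter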
HCT116 PTEN-null = growth suppressors of cells with PTEN tumor suppressor deletion; HCT116 PTEN-null viability, CellTiter-Glo, 60 h; active compounds read low; viability, % at 10 µM; 140,000 tested, 1.2% active;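 active = viability at or below a set limit, 4 SD under the median of all tested compounds, cut at about 3.7% in these data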;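 note: PTEN knockout HCT116 line with beta catenin targeted HCT116 as companion control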
Calb biofilm kill = kills Candida albicans biofilms; C. albicans biofilm + clotrimazole, Alamar Blue; inhibition, % at 6 µM; 85,000 tested, 0.14% active; AID 834;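 active = inhibition above 20%; inactive = inhibition below 20%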;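 note: preformed 24 hr biofilms exposed to compound for 48 hr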
HUVEC prolif 384 = blocks proliferation of human endothelial cells; HUVEC proliferation, CellTiter-Glo luminescence, 72 h; active compounds read low; viability, % at 10 µM (by protocol); 86,000 tested, 1.1% active; AID 648;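 active = viability at or below 30%; inactive = viability above 30%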
Hits are given with their value; i = inactive; nt = no result given.

SMILES	bCat KO growth	Lung fibro prol	H69AR inhibit	HCT116 PTEN-null	Calb biofilm kill	HUVEC prolif 384
Oc1oc(-c2cccc3ccccc23)nc1C=NCc1ccccc1	i	nt	nt	i	nt	nt
COc1ccc(/C=C2\CC/C(=C\c3ccc(OC)c(OC)c3)C2=O)cc1OC	i	nt	nt	i	nt	nt
COc1ccc(CCn2c(C)c(C(C)=O)c3cc(OC(=O)c4ccco4)ccc32)cc1OC	i	i	i	i	i	i
CCOC(=O)c1ccc2c(c1)nc(SCC(=O)c1cc3ccccc3o1)n2CC	i	i	i	i	i	i
CCSc1ccc(NC(=O)c2cccnc2)cc1	i	i	33	i	i	i
Cc1nc(NC2=NCN(Cc3cccnc3)CN2)nc2c(C)cccc12	nt	i	37	nt	i	i
CC(C)NC(=S)Nc1ccc2nc3n(c(=O)c2c1)CCCCC3	i	nt	nt	i	nt	nt
COc1cccc(-c2nc(-c3ccc(NC(=O)c4cccs4)cc3)no2)c1	i	nt	nt	i	nt	nt
CCOC(=O)c1nn(-c2ccccc2)c(C#N)c1NC(=O)c1nn(CC)cc1Br	i	i	i	i	i	i
N#Cc1c(N)nc(SCC(=O)NC2CCCCC2)c(C#N)c1-c1ccc(Cl)cc1	i	i	36	i	i	i
CCn1c(=O)c(=O)[nH]c2cc(C(=O)NC3CCCc4ccccc43)ccc21 (stereo not given)	i	i	32.0	i	i	i
CCn1cc([N+](=O)[O-])c(C(=O)N2N=C(c3ccc(O)c(OC)c3)CC2c2ccccc2O)n1 (stereo not given)	i	nt	nt	i	nt	nt
N=c1c2c(ncn1CCN1CCOCC1)Oc1ccc3ccccc3c1C2c1ccccc1 (stereo not given)	1.4	i	2.3	1.3	i	6.1
C/C(=C\C(=O)c1ccncc1)Nc1ccccc1O	i	i	23	i	i	i
O=C(Nc1ccc(Cl)c(Cl)c1)Nc1cc(C(=O)NC2CC2)ccc1Cl	i	nt	nt	i	nt	nt
c1coc(-c2nc3c4c5c(sc4ncn3n2)CCCC5)c1	i	i	i	i	i	i
O=C(c1ccc(Cl)cc1)c1ccc(CN2C(=O)c3ccccc3C2=O)o1	i	i	i	i	i	i
COC(=O)c1ccccc1NC(=O)c1cc(-c2cccs2)on1	i	i	10.5	i	i	25.3
Cc1ccc(CN(CC2CCCO2)C(=O)CN2C(=O)C(C(C)C)Oc3ccccc32)o1 (stereo not given)	i	i	38	i	i	i
COc1ccc(CC/C(C)=N\NC(N)=O)cc1	i	nt	nt	i	nt	nt
Cn1c(=O)c2c(ncn2CC(=O)N/N=C/c2ccc(Br)s2)n(C)c1=O	i	nt	nt	i	nt	nt
COc1ccc(OCCCC(=O)NCC(C)C)cc1	i	i	i	i	64.5	i
COc1ccc(Br)cc1/C=C/C(=O)c1ccc(NC(C)=O)cc1	4.9	nt	nt	1.3	nt	nt
COc1cc2ccccc2cc1C(=O)Nc1ccc(N2CCN(C)CC2)cc1	nt	i	7.1	nt	i	9.0
COc1ccc2nc(SCC(=O)N3CCN(c4ccccc4F)CC3)c(C#N)cc2c1	nt	i	i	nt	i	i
SMILES	bCat KO growth	Lung fibro prol	H69AR inhibit	HCT116 PTEN-null	Calb biofilm kill	HUVEC prolif 384
O=C1c2ccccc2C(O)(Cc2ccccc2)N1c1ccc2c(c1)OCO2 (stereo not given)	i	i	i	i	i	i
COc1ccc(-c2noc(CCC(=O)NCc3cccnc3)n2)cc1	i	i	i	i	i	i
Cc1cc2ncn(/N=C/c3ccc([N+](=O)[O-])o3)c2cc1C	2.5	nt	nt	1.6	nt	nt
Cc1cc(C(=O)c2ccc(Cl)cc2)c(NC(=O)CCl)s1	4.2	nt	nt	1.8	nt	nt
Cc1ccc(CSc2ncnc3c2cnn3-c2ccccc2)cc1	i	nt	nt	i	nt	nt
O=C(NCc1ccccc1)c1ccc(S(=O)(=O)N2CCCc3ccccc32)cc1	i	i	i	i	i	i
CCc1nnc(NC(=O)c2c(O)c3cccc4c3n(c2=O)CC4)s1	nt	i	1.8	nt	i	i
O=c1cc(-c2ccccc2)[nH]n1-c1ccc([N+](=O)[O-])cc1	i	nt	nt	i	nt	nt
CN(Cc1ccccc1)c1nc2c(c(=O)[nH]c(=O)n2C)n1CCSc1ncccn1	nt	i	i	nt	i	i
CC1=C(SCCC#N)S/C(=C2\SC(C)=C(SCCC#N)S2)S1	i	i	26.1	i	i	18.6
COC(=O)c1ccccc1NC(=O)C1CCN(C(=O)c2ccc(OC)cc2)CC1	i	nt	nt	i	nt	nt
N#Cc1ccccc1NC(=O)CSc1nnc(-c2ccccc2O)n1-c1ccccc1	i	i	33	i	i	i
COc1ccc(OC)c(-n2c(SCC(=O)NCc3ccco3)nnc2-c2c[nH]c3ccccc23)c1	i	i	i	i	i	i
Cc1ccc(-n2c(SCC(=O)Nc3ccc4c(c3)OCCO4)nnc2-c2ccco2)cc1	i	43	14	i	i	i
O=c1c2c3nc4ccccc4nc3n(/N=C/c3cccs3)c2ncn1-c1ccccc1	nt	i	29.7	nt	i	i
Cc1ccc(S(=O)(=O)N(CC(=O)NCc2ccco2)Cc2ccccc2F)cc1	i	i	i	i	i	i
Cc1c(C(=O)/C=C/c2cccs2)oc2ccc(F)cc12	i	i	21	i	i	i
O=C(COc1ccc(S(=O)(=O)NC2CCCCC2)cc1)N1CCN(c2cccc(Cl)c2)CC1	i	i	i	i	i	i
Cc1[nH]n(-c2ccc([N+](=O)[O-])cc2)c(=O)c1C=NCCN1CCN(C(=O)c2ccc(Br)cc2)CC1	i	i	40	i	i	i
Cn1c(=O)n(Cc2ccccc2)c(=O)c2c1nc1n2CCCN1Cc1ccccc1	i	i	32	i	i	i
COc1ccc(-c2nnc(SCC(=O)Nc3sc4c(c3C#N)CCCC4)n2-c2ccccc2)cc1	3.9	27	2.3	1.7	i	3.7
COc1ccc(C(C)=O)cc1CSc1nnc(-c2ccc(Cl)cc2)n1-c1ccccc1	i	nt	nt	i	nt	nt
C=CCN=C(NC#N)SCC(=O)c1cccc(OC)c1	i	i	35	i	i	i
COc1ccc(-c2cc(C(F)(F)F)nc(N3CCN(c4ccc(F)cc4)CC3)n2)cc1OC	i	i	17.2	i	i	i
CCCn1c(SCC(=O)Nc2ccc3c(c2)OCCO3)nnc1-c1ccco1	i	nt	nt	i	nt	nt
SMILES	bCat KO growth	Lung fibro prol	H69AR inhibit	HCT116 PTEN-null	Calb biofilm kill	HUVEC prolif 384
CCn1cc([N+](=O)[O-])c(C(=O)N2N=C(c3ccc4ccccc4c3)CC2c2cc(Br)ccc2O)n1 (stereo not given)	2.4	i	14	3.2	i	10
COc1ccc(N2CC(C(=O)O)CC2=O)cc1 (stereo not given)	i	i	i	i	i	i
COC(=O)Oc1ccc(/C=N/NC(=O)CN(c2ccccc2Cl)S(C)(=O)=O)cc1OC	i	nt	nt	i	nt	nt
COC(=O)c1ccc(Oc2nc(C(N)=O)cc(-c3ccccc3)n2)cc1	i	i	12.1	i	i	i
CC1=C(C(=O)Nc2ccc(C)cn2)C(c2cnn(C)c2)C2=C(CCCC2=O)N1 (stereo not given)	i	nt	nt	i	nt	nt
O=C(O)c1cc2c([nH]c1=O)CCCC2	i	i	i	i	i	i
CCOC(=O)N1CCN(S(=O)(=O)c2ccc(C(=O)Nc3sc4c(c3C#N)CCC4)cc2)CC1	i	i	28	i	i	i
O=C(CS(=O)(=O)c1ccccc1)c1ccc2c(c1)OCCO2	i	i	i	i	i	i
CCCc1nnc(NC(=O)c2c(O)c3cccc4c3n(c2=O)CC4)s1	nt	i	18.4	nt	i	i
